We go through twelve compounds from ChEMBL document CHEMBL4359913, “Identification and characterization of benzo[d]oxazol-2(3H)-one derivatives as the first potent and selective small-molecule inhibitors of chromodomain protein CDYL” (Eur J Med Chem, 2019).

Activity calls are given as the source filed them. No cut-off for these calls is given here. Where a SMILES comes first, the peptide text is derived from it. [ ]: non-standard residue; d: D form. The star is where a group is joined. Benzoyl(4-tBu) = CC(C)(C)c1ccc(C(=O)*)cc1; Lys(Et2) = CCN(CC)CCCC[C@H](N)C(=O)O

The target of test [1] is T1, Chromodomain Y-like protein (Homo sapiens, UniProt Q9Y232).
T1 sequence (Q9Y232 whole entry): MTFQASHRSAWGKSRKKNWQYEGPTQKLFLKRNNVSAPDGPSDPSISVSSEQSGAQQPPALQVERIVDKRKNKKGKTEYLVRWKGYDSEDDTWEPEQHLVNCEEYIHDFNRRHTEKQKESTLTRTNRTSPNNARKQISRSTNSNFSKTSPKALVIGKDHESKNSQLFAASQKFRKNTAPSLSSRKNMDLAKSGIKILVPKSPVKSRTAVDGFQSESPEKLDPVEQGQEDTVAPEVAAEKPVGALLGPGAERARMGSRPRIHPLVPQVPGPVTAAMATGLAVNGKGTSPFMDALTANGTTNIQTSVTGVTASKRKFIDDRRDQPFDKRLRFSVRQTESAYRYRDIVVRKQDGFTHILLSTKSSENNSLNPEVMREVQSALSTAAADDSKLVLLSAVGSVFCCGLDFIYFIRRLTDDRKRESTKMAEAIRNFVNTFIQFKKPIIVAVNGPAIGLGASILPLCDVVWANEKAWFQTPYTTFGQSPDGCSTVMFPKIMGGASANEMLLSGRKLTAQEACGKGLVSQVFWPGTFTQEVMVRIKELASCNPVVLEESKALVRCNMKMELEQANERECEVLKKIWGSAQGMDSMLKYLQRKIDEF
In words: Binding affinity to recombinant human N-terminal GST-tagged CDYL (1 to 60 residues) expressed in Escherichia coli […] by SPR analysis. A digest of the protocol:
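GST-tagged chromodomain expressed in E. coli BL21 with 0.2 mM IPTG at 28 °C for 6 h. Purified on GSTrap, tag removed with PreScission protease. Amine-coupled to CM5 chip at pH 4.0–4.5 (5000–10000 RU). Compound run as a 1.5- or 2-fold series from 100 µM in PBSP with 5% DMSO, 25 °C, 30 µL/min, 60 s association and 60 s dissociation.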

Test [2] has as its target T2, Testis-specific chromodomain protein Y 1 (Homo sapiens, UniProt Q9Y6F8).
T2 sequence (Q9Y6F8 whole entry): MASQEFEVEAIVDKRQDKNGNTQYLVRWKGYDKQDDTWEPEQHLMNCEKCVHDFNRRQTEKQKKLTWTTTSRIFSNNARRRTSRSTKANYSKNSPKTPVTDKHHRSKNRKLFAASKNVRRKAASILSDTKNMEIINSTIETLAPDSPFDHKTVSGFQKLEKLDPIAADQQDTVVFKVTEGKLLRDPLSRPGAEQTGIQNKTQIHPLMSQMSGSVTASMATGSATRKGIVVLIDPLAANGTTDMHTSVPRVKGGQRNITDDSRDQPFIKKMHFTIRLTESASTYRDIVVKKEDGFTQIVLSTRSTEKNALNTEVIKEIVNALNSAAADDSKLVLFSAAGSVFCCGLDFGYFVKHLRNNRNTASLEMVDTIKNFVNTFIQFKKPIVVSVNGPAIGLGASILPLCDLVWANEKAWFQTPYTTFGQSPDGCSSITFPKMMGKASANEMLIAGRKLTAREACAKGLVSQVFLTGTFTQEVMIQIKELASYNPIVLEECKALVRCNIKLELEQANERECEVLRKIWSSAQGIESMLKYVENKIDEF
In words: Binding affinity to recombinant human N-terminal GST-tagged CDY1 (1 to 65 residues) expressed in Escherichia coli […] by SPR analysis. The method in brief: (§1)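 Chromodomain expressed with N-terminal GST tag in E. coli BL21 (IPTG 0.2 mM at OD600 0.6–0.8, 28 C for 6 h), GSTrap purified, tag cleaved by PreScission protease, amine-coupled to CM5 chip at pH 4.0–4.5 (5000–10000 RU). […] Mean ± SD of at least two replicates, each in duplicate.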

Test [3] concerns the target T3, Chromobox protein homolog 7 (Homo sapiens, UniProt O95931).
T3 sequence (O95931 whole entry): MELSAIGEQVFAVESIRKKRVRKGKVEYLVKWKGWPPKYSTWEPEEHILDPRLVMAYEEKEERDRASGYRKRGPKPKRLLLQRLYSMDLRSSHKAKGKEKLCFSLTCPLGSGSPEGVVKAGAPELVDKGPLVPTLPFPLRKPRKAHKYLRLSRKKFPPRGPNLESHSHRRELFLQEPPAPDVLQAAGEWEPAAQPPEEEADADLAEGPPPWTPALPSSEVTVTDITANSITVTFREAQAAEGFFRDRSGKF
In words: Binding affinity to recombinant human N-terminal GST-tagged CBX7 (1 to 62 residues) expressed in Escherichia coli […] by SPR analysis. A digest of the protocol: as §1

For a further test, the system named is SH-SY5Y. In words: Cytotoxicity against human SH-SY5Y cells assessed as reduction in cell viability incubated for 24 hrs by CCK8 assay.
The test system of the next test is HEK-293T. Put plainly: Cytotoxicity against human HEK293T cells assessed as reduction in cell viability incubated for 24 hrs by CCK8 assay.
Test [4] concerns the target T4, Chromodomain Y-like protein (Homo sapiens) (UniProt Q9Y232).
T4 sequence (whole entry): T1 sequence (Q9Y232 whole entry)
In words: Inhibition of CDYL in human SH-SY5Y cells assessed as increase in MYT1 mRNA expression at 100 uM incubated for 24 hrs by RT-qPCR analysis. It counts as cell-based. The method in brief: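 SH-SY5Y cells exposed to 100 µM compound for 24 h. MYT1 mRNA measured by RT-qPCR: DNase treatment, SYBR green, 2^-ΔΔCt with GAPDH as internal control. Mean ± S.E.M. of triplicate experiments.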

The target in test [5] is T4, Chromodomain Y-like protein (Homo sapiens). Put plainly: Effect on CDYL-mediated MYT1 mRNA expression in human SH-SY5Y cells up to 200 uM incubated for 24 hrs by RT-qPCR analysis. It counts as cell-based.
Test [6] has the same target. In words: Effect on CDYL-mediated MYT1 mRNA expression in human HEK293T cells up to 200 uM incubated for 24 hrs by RT-qPCR analysis. It counts as cell-based.
The target is the same in test [7]. Put plainly: Inhibition of CDYL in human HEK293T cells assessed as increase in MYT1 mRNA expression at 50 to 200 uM incubated for 24 hrs by RT-qPCR analysis. Format: cell-based. A digest of the protocol:
(§2)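 SH-SY5Y or HEK-293T cells grown in DMEM with 10% FBS and treated with compound for 24 h. mRNA quantified by SYBR green RT-qPCR after DNase treatment, 2^-ΔΔCt method with GAPDH as reference, relative to DMSO. Mean ± S.E.M. of triplicate experiments, Student's t-test.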

The target is the same in test [8]. Put plainly: Inhibition of CDYL in human HEK293T cells assessed as increase in BDNF mRNA expression at 50 to 200 uM incubated for 24 hrs by RT-qPCR analysis. It counts as cell-based. The method in brief: as §2
The target is the same in test [9]. Put plainly: Inhibition of CDYL in human HEK293T cells assessed as increase in VGF mRNA expression at 50 to 200 uM incubated for 24 hrs by RT-qPCR analysis. It counts as cell-based. The method in brief:
as §2

The target is the same in test [10]. In words: Inhibition of CDYL in human SH-SY5Y cells assessed as BDNF mRNA expression at 50 to 200 uM incubated for 24 hrs by RT-qPCR analysis. It counts as cell-based. The method in brief:
as §2

For test [11] the target is unchanged. In words: Inhibition of CDYL in human SH-SY5Y cells assessed as VGF mRNA expression at 50 to 200 uM incubated for 24 hrs by RT-qPCR analysis. It counts as cell-based. The method in brief: as §2
The target is the same in test [12]. Put plainly: Inhibition of CDYL in human SH-SY5Y cells assessed as MYT1 mRNA expression at 50 to 200 uM incubated for 24 hrs by RT-qPCR analysis. It counts as cell-based. The method in brief: as §2
Test [13] shares this target. In words: Inhibition of CDYL in human SH-SY5Y cells assessed as increase in MYT1 mRNA expression incubated for 24 hrs by RT-qPCR analysis. It counts as cell-based. The method in brief:
as §2

For test [14] the target is unchanged. Put plainly: Inhibition of CDYL in human SH-SY5Y cells assessed as increase in BDNF mRNA expression incubated for 24 hrs by RT-qPCR analysis. Format: cell-based. The method in brief: as §2
Test [15] shares this target. In words: Inhibition of CDYL in human SH-SY5Y cells assessed as increase in VGF mRNA expression incubated for 24 hrs by RT-qPCR analysis. It counts as cell-based. A digest of the protocol: as §2

Take `COc1cccc(C(=O)Cn2c(=O)[nH]c3ccc(Cl)cc32)c1`: the Kd in test [1] worked out at 14.8 µM; in test [2], 70.4 µM; in test [3], 28.9 µM. The IC50 with SH-SY5Y and in the test with HEK-293T was above 200 µM throughout.

Consider `COc1cccc(C(=O)/C=C2\C(=O)Nc3ccc(Cl)cc32)c1`, for which the figures for the Kd in test [1] and in test [2] were 15.4 µM and 10.3 µM, respectively. For the same compound, the values for the IC50 in the test with SH-SY5Y and in the test on HEK-293T were 21.5 µM and 16.6 µM, respectively.

Regarding `CCc1ccc(C(=O)CC2(O)C(=O)Nc3ccc(Cl)cc32)cc1` (centres undefined), the Kd in test [1] was determined as 55.6 µM; in [2], 33.5 µM; in test [3] it was 12.1 µM. Moreover, the outcome in [4] was Active.

For `COc1cccc(C(=O)CC2C(=O)Nc3ccc(Cl)cc32)c1` (racemic), the figures for the Kd in [1] and in test [2] were 1.2 µM and above 200 µM, respectively. The IC50 in the test with SH-SY5Y was 43.4 µM; with HEK-293T, 36.9 µM.

As to `CCN(CC)CCCC[C@H](NC(=O)[C@H](CC(C)C)NC(=O)[C@H](C)NC(=O)[C@H](Cc1ccccc1)NC(=O)c1ccc(C(C)(C)C)cc1)C(=O)N[C@@H](CO)C(=O)OC` ({Benzoyl(4-tBu)}-FAL[Lys(Et2)]S-OMe), the Kd in [1] came to 5.6 µM. Moreover, the result in test [5] and in [6] was inactive.

On to `COc1ccc2oc(=O)n(CC(=O)N3CCC(N4CCCC4)CC3)c2c1`, for which the Kd in test [1] came out at 12.5 µM; in test [3] it was 8.2 µM. Besides, the result in test [7], in test [8], in test [9], in test [10], in [11] and in test [12] was inactive.

As to `COc1cccc(C(=O)CC2(O)C(=O)Nc3ccc(Cl)cc32)c1` (racemic), the Kd in test [1] was 4.9 µM; in test [3], 84.4 µM. Also, in [13], the Activity result was “Dose-dependent effect”. In addition, the IC50 with SH-SY5Y was determined as 68.1 µM; in the test on HEK-293T, 56.1 µM.

As for `O=C(CN1C(=O)COc2ccccc21)c1ccc2ccccc2c1`, the Kd was 52.5 µM in test [1], 39.6 µM in test [2] and 26.5 µM in test [3].

As to `CC(C)N1C(=O)C(O)(CC(=O)c2ccco2)c2ccccc21` (centres undefined), the Kd in test [1] was 13.1 µM; in [2], 61.6 µM; in test [3] it was 41.1 µM.

With `COc1ccc(C(=O)Cn2c(=O)oc3ccc(F)cc32)cc1OC`, the Kd is 20.5 µM in test [1], 4.4 µM in [2] and 28.8 µM in test [3].

Take `O=C(Cn1c(=O)oc2ccccc21)c1ccc2ccccc2c1`: the figures for the Kd in test [1], in test [2] and in test [3] were 2.6 µM, 41.7 µM and 14.2 µM, respectively. For the same compound, the Activity result in [13], in [14] and in [15] was “Dose-dependent effect” throughout. The result in test [7], in test [8] and in test [9] was Active.

`O=C(Cn1c(=O)oc2ccccc21)c1c[nH]c2ccccc12`: the results for the Kd in test [1], in [2] and in test [3] were 1.9 µM, 21 µM and 9.3 µM, respectively.
